{
  "source": "ChEMBL document CHEMBL4513216",
  "about": "“Probing the Open Global Health Chemical Diversity Library for Multistage-Active Starting Points for Next-Generation Antimalarials” (ACS Infect Dis, 2020)",
  "data": [
    {"experiment": "Toxicity liver stage against HepG2, at 10uM", "assay_type": "cell-based", "design": "test concentration 10 uM, cell line HepG2-A16-CD81EGFP", "conditions": "human, HepG2-A16-CD81EGFP cells; read-out: INHIBITION", "method_in_brief": "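Uninfected HepG2-A16-CD81EGFP cells, 3 × 10^3 per well, 1536-well, plated on prespotted compound at 10 μM final, parasite-free screening media added to match infected plates; puromycin 10 μM positive, DMSO 0.5% negative; run in parallel with 48 h PbLuc assay at 37 °C, 5% CO2; viability by CellTiter-Glo luminescence, normalized to controls.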", "units": {"cytotoxicity at 10 µM": "%"}, "values": [
      {"smiles": "Cc1cc(C(=O)NCc2cccn2C)nn1C", "cytotoxicity at 10 µM": 1.21},
      {"smiles": "C/C(NC(=O)c1ccccn1)=C1\\C(=O)C[C@@H]2[C@H]1C2(C)C", "cytotoxicity at 10 µM": 7.66},
      {"smiles": "COCCN1C(=O)CO[C@@H]2CN(S(=O)(=O)c3ccccc3)C[C@H]21", "cytotoxicity at 10 µM": 0.975},
      {"smiles": "O=c1[nH]c2c(-c3ccccn3)nsc2c(=O)n1C1CCCCC1", "cytotoxicity at 10 µM": -11.5},
      {"smiles": "Cc1nn(S(=O)(=O)c2ccc(Cl)cc2)c(C)c1C", "cytotoxicity at 10 µM": 15.1},
      {"smiles": "COCCN(Cc1ccoc1)C(=O)c1c(F)cccc1Cl", "cytotoxicity at 10 µM": -0.11},
      {"smiles": "Cc1oc(-c2nc(C#N)c(N(C)C)o2)cc1S(=O)(=O)N1CCCC1", "cytotoxicity at 10 µM": -8.87},
      {"smiles": "Cc1noc([C@@H]2CC[C@@H]3[C@@H](CCN3S(=O)(=O)C3CC3)O2)n1", "cytotoxicity at 10 µM": -11.6},
      {"smiles": "CCO[C@@H]1CC[C@H]2[C@H]1OCCN2C(=O)C1CCOCC1", "cytotoxicity at 10 µM": -19.8},
      {"smiles": "Cc1ccnc(NC(=O)CCc2cnn(C)c2C)c1", "cytotoxicity at 10 µM": 0.107},
      {"smiles": "CCS(=O)(=O)Nc1cnn(Cc2cccc(F)c2)c1", "cytotoxicity at 10 µM": -1},
      {"smiles": "CCn1c(SCC(=O)O)nnc1C(C)NC(=O)c1ccc(Cl)cc1", "note": "(configuration not stated)", "cytotoxicity at 10 µM": 3.52},
      {"smiles": "CCOC(=O)C1CCN(c2cc(C(=O)N3CCCCC3)nc(C)n2)CC1", "cytotoxicity at 10 µM": -4.17},
      {"smiles": "COc1ccccc1Cc1cc(O)nc(NC(C)CN(C)C)n1", "note": "(configuration not stated)", "cytotoxicity at 10 µM": 2.32},
      {"smiles": "Cc1ccccc1OCCCNC(=O)C1(C)CC(=O)N2C=CC=CC2=N1", "note": "(configuration not stated)", "cytotoxicity at 10 µM": -4.96},
      {"smiles": "O=C(O)[C@H]1CN(Cc2ccccc2)C[C@@H]1C(=O)c1ccccc1", "cytotoxicity at 10 µM": 5.76},
      {"smiles": "Cc1cc(NC(=O)N2CCC[C@@H]2CO)nn1-c1cccc(Cl)c1", "cytotoxicity at 10 µM": -1.08},
      {"smiles": "N#Cc1cc(S(N)(=O)=O)ccc1N1CCc2c(Cl)cccc2C1", "cytotoxicity at 10 µM": 14.7},
      {"smiles": "O=c1cc(CN(Cc2ccco2)C2CC2)nc2ccc(Br)cn12", "cytotoxicity at 10 µM": 9.48},
      {"smiles": "O=C(CNC(=O)C1CC1)Nc1c(F)cccc1Oc1ccccc1", "cytotoxicity at 10 µM": 0.99},
      {"smiles": "Cc1ccccc1OCCCC(=O)NCc1ccnc(O)c1", "cytotoxicity at 10 µM": 5.65},
      {"smiles": "OCCN(Cc1cccnc1)c1cnc2ccccc2n1", "cytotoxicity at 10 µM": 1.06},
      {"smiles": "CN(CCCNC(=O)Nc1ccc(C#N)cc1)CC(F)(F)F", "cytotoxicity at 10 µM": -3},
      {"smiles": "CCOC(C)c1nc(CN2CCN(Cc3cccnc3)CC2)cs1", "note": "(configuration not stated)", "cytotoxicity at 10 µM": 3.59},
      {"smiles": "O=C(CN1CCCCC1Cn1cccn1)NC1CCOCC1", "note": "(configuration not stated)", "cytotoxicity at 10 µM": 4.08},
      {"smiles": "Cc1cc(CN(C)C(=O)C2CCCN(C(N)=O)C2)no1", "note": "(configuration not stated)", "cytotoxicity at 10 µM": 11.6},
      {"smiles": "Cc1noc(C)c1CNC(=O)N1CCC(NS(C)(=O)=O)CC1", "cytotoxicity at 10 µM": -9.41},
      {"smiles": "COc1ccc(F)cc1C[S+]([O-])CC(=O)NCc1ccccc1C", "note": "(configuration not stated)", "cytotoxicity at 10 µM": -0.907},
      {"smiles": "CN1CCC(NC(=O)CC2CN(Cc3ccccc3)CCO2)CC1", "note": "(configuration not stated)", "cytotoxicity at 10 µM": -22.2},
      {"smiles": "Cc1cccc(-c2nc(CN3CCn4c(nnc4C4CC4)C3)no2)c1", "cytotoxicity at 10 µM": 3.33},
      {"smiles": "N#Cc1nccnc1NC1CCN(c2c(F)cccc2F)C1", "note": "(configuration not stated)", "cytotoxicity at 10 µM": 5.2},
      {"smiles": "O=C(c1ccc(N2CCCC2)nn1)N1CCCc2cc(F)c(F)cc21", "cytotoxicity at 10 µM": -16.3},
      {"smiles": "CSCCN(C)Cc1ccc(F)cc1C#N", "cytotoxicity at 10 µM": 4.81},
      {"smiles": "CCN(CC)S(=O)(=O)N(Cc1cccc(C)c1)Cc1ccccn1", "cytotoxicity at 10 µM": -4.88},
      {"smiles": "O=C(Cc1ccon1)NC1CCCN(c2ccccc2F)C1=O", "note": "(configuration not stated)", "cytotoxicity at 10 µM": -2.03},
      {"smiles": "COc1ccnc(N2CCN(Cc3nc(-c4ccoc4)no3)CC2)c1", "cytotoxicity at 10 µM": -10.9},
      {"smiles": "CN(CCC#N)C(=O)Cc1csc(-c2ncccn2)n1", "cytotoxicity at 10 µM": -0.343},
      {"smiles": "Cc1nc(C2CCCN2C(=O)CCCOc2ccccc2C)no1", "note": "(configuration not stated)", "cytotoxicity at 10 µM": -2.21},
      {"smiles": "CC(C)c1nc(CN(C)C2CCN(CC(F)(F)F)C2)no1", "note": "(configuration not stated)", "cytotoxicity at 10 µM": -15.8},
      {"smiles": "O=C(c1cnccn1)N1CCc2onc(Cn3cccn3)c2C1", "cytotoxicity at 10 µM": -0.25},
      {"smiles": "O=C(NCCO)c1ccn(-c2ccc3ccccn23)n1", "cytotoxicity at 10 µM": -8.21},
      {"smiles": "COc1cccc(N2CCN(C(=O)C(C)Oc3ccccc3)CC2=O)c1", "note": "(configuration not stated)", "cytotoxicity at 10 µM": -4.73},
      {"smiles": "CC(C)CC(C)NCc1cccnc1N1CCN(c2ccccn2)CC1", "note": "(configuration not stated)", "cytotoxicity at 10 µM": 0.997},
      {"smiles": "CCc1nnc(CN(CC)C(=O)C2CC(=O)N(C3CC3)C2)o1", "note": "(configuration not stated)", "cytotoxicity at 10 µM": -0.143},
      {"smiles": "Cc1cc(C(=O)N2CCCC(c3ccc(C(=O)O)cc3)C2)c(C)o1", "note": "(configuration not stated)", "cytotoxicity at 10 µM": 11.8},
      {"smiles": "CCCn1nccc1S(=O)(=O)N1CCC2(CCCN(C(C)C)C2=O)C1", "note": "(configuration not stated)", "cytotoxicity at 10 µM": 5.96},
      {"smiles": "Cc1cc(C)nc(N2CCCC(Cn3cc(CN(C)C)nn3)C2)n1", "note": "(configuration not stated)", "cytotoxicity at 10 µM": -5.43},
      {"smiles": "CCC(OC)C(=O)N1CCC2(CC1)c1nc[nH]c1CCN2S(C)(=O)=O", "note": "(configuration not stated)", "cytotoxicity at 10 µM": -6.6},
      {"smiles": "COCCS(=O)(=O)c1ncc(CN(C)C)n1Cc1ccccc1", "cytotoxicity at 10 µM": 3.19},
      {"smiles": "Cc1csc(CN2CC[C@@](O)(C3CCOCC3)[C@H](C)C2)n1", "cytotoxicity at 10 µM": 4.48},
      {"smiles": "O=C(c1cnn[nH]1)N(Cc1ccncc1)CC1CCCO1", "note": "(configuration not stated)", "cytotoxicity at 10 µM": 2.86},
      {"smiles": "Cc1ccc(F)cc1CC(=O)N1CC[C@@]2(O)CCNC[C@H]2C1", "cytotoxicity at 10 µM": 2.38},
      {"smiles": "O=C(O)CSc1nnc(-c2ccn[nH]2)n1-c1cccc(C(F)(F)F)c1", "cytotoxicity at 10 µM": 0.34},
      {"smiles": "c1ccc(COCCN2CCc3[nH]cnc3C2c2ccoc2)cc1", "note": "(configuration not stated)", "cytotoxicity at 10 µM": 6.62},
      {"smiles": "CCn1cc(C2=CCN(CCCOc3ccccc3)CC2)cn1", "cytotoxicity at 10 µM": -9.98},
      {"smiles": "CCC(CO)N(Cc1ccco1)C(=O)c1cccnc1NC", "note": "(configuration not stated)", "cytotoxicity at 10 µM": 1.64},
      {"smiles": "CN(CC1CCOCC1)C(C(=O)O)c1cccc(F)c1F", "note": "(configuration not stated)", "cytotoxicity at 10 µM": 6.89},
      {"smiles": "O=C(Cc1n[nH]c(-c2cncc(Br)c2)n1)NCc1cccnc1", "cytotoxicity at 10 µM": 2.74},
      {"smiles": "Cc1nc2ncnn2c2ccn(-c3cccnc3O)c(=O)c12", "cytotoxicity at 10 µM": 15.9},
      {"smiles": "Cn1cccc1C(=O)N1CCC2(CCCN(CC3CC3)C2=O)C1", "note": "(configuration not stated)", "cytotoxicity at 10 µM": -0.445},
      {"smiles": "CCOC(=O)N1CCC(NC(=O)c2cccc(C3CCCNC3)c2)CC1", "note": "(configuration not stated)", "cytotoxicity at 10 µM": 1.34},
      {"smiles": "COc1ccccc1OC1CN(C(=O)Cc2c(C)nc(C)[nH]c2=O)C1", "cytotoxicity at 10 µM": -2.9},
      {"smiles": "CC(C)OCCCNC(=O)CS(=O)(=O)Cc1ccc(Cl)cc1", "cytotoxicity at 10 µM": -2.87},
      {"smiles": "Cc1csc(CNC(=O)NC(C)c2ccc3c(c2)CCC(=O)N3)n1", "note": "(configuration not stated)", "cytotoxicity at 10 µM": 4.17},
      {"smiles": "O=C(c1cccn1Cc1cccs1)N1CCSCC1", "cytotoxicity at 10 µM": 4.14},
      {"smiles": "O=C(NCCNc1ncccn1)C1CCN(C(=O)NC2CC2)CC1", "cytotoxicity at 10 µM": -14.5},
      {"smiles": "Cc1cnn(C2CCCN(C(=O)CCCn3ccnc3C)C2)c1", "note": "(configuration not stated)", "cytotoxicity at 10 µM": -18.3},
      {"smiles": "N#Cc1ccc(OCC(O)CN2CCc3cncnc3C2)cc1", "note": "(configuration not stated)", "cytotoxicity at 10 µM": -8.61},
      {"smiles": "N#CCc1cccc(C(=O)N2CCN(CC(O)c3ccccc3)CC2)c1", "note": "(configuration not stated)", "cytotoxicity at 10 µM": -10.7},
      {"smiles": "c1csc(-c2noc(CN3CCCCC3Cn3cccn3)n2)c1", "note": "(configuration not stated)", "cytotoxicity at 10 µM": -15.4},
      {"smiles": "CC(NC(=O)Nc1ccc(N2CCCC2)nc1)c1nncn1C", "note": "(configuration not stated)", "cytotoxicity at 10 µM": -12.6},
      {"smiles": "Cc1n[nH]c(C)c1NC(=O)CN1CCCC1c1c(C)nn(C)c1C", "note": "(configuration not stated)", "cytotoxicity at 10 µM": -19.2},
      {"smiles": "c1ccc(-n2ccc(CN3CCCC3Cn3cncn3)n2)cc1", "note": "(configuration not stated)", "cytotoxicity at 10 µM": 0.665},
      {"smiles": "Cc1ccc(CNC(=O)N2CCCC(NS(C)(=O)=O)C2)cc1", "note": "(configuration not stated)", "cytotoxicity at 10 µM": 2.73},
      {"smiles": "Cc1n[nH]c(=O)c2c(NC(=O)CN3CCOCC3)oc(C)c12", "cytotoxicity at 10 µM": -7.95},
      {"smiles": "CCn1cc2c(n1)CN(Cc1ccoc1)CC2COCC1CC1", "note": "(configuration not stated)", "cytotoxicity at 10 µM": -23.3},
      {"smiles": "O=C(NCc1cncc2c1CCN(Cc1cccs1)C2)C1CC1", "cytotoxicity at 10 µM": 2.13},
      {"smiles": "O=C1CC(c2cccnc2)C2(CCN(S(=O)(=O)C3CC3)CC2)N1", "note": "(configuration not stated)", "cytotoxicity at 10 µM": -2.29},
      {"smiles": "O=C(c1cnccn1)N1CCCC2(CCN(c3ncccn3)C2)C1", "note": "(configuration not stated)", "cytotoxicity at 10 µM": 5.61},
      {"smiles": "O=C(CC1CC1)NCc1cn2c(n1)CN(CC1CC1)CC2", "cytotoxicity at 10 µM": 4.17},
      {"smiles": "CC(C)NC(=O)c1ccc2c(c1)C1(CCN(C)CC1)C(=O)N2", "cytotoxicity at 10 µM": -0.201},
      {"smiles": "Cc1nc(CN2CCO[C@@H]3CN(C(=O)CC4CC4)C[C@@H]3C2)cs1", "cytotoxicity at 10 µM": 5.04}
    ]}
  ]
}
